Key:
[1] = melting temperature; fluorescence melt of hairpins on a sequencing array, two-state fit, raised by 9.35 °C to match UV melts; settings: sodium 0.088 M
In short: (§1)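 Cy3 signals were normalised both to pre-quench Cy3 and to control constructs. They came from library hairpins carrying annealed Cy3 and quencher oligos on a sequenced MiSeq flow cell, imaged in 50 mM Na-HEPES pH 8.0, 25 mM NaCl, in 2.5 °C steps up to 60 °C. Bootstrapped two-state fits gave melting temperature and folding enthalpy, and four replicates were combined by inverse variance. Fitted temperatures were then raised by 9.35 °C to match UV melts.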

[2] = folding enthalpy; higher = less favourable; fluorescence melt of hairpins on a sequencing array, two-state fit; settings: sodium 0.088 M
In short: as §1

Which Tm [1] does the source give for GCGTTCGGAAACGAACAC (.(((((....))))).) here?
Its Tm is 45.5 °C.

What about the folding enthalpy [2] of the same sequence?
Its folding enthalpy is -13.7 kcal/mol.

Which Tm [1] does the source give for GCTCAGCGAAAGCTTCGC ((..(((....)))..)) here?
The Tm was 40 °C.

And the folding enthalpy [2]?
The folding enthalpy was -12.6 kcal/mol.

With GATCGCGAAAGCGGATC ((((((....))).))) as the sequence, how does the Tm [1] read?
Its Tm is 57 °C.

And the folding enthalpy [2]?
Its folding enthalpy is -16.4 kcal/mol.

For GAAGTGGGAAACTACTTC (((((.(....).))))), which Tm [1] is on record?
The Tm was 43.1 °C.

What about the folding enthalpy [2] of the same sequence?
The folding enthalpy was -37.4 kcal/mol.

With GCGTCGGGAAACTGACGC (((((.(....).))))) as the sequence, how does the Tm [1] read?
The Tm was 65.3 °C.

What about the folding enthalpy [2] of the same sequence?
The folding enthalpy was -49.8 kcal/mol.

Which Tm [1] does the source give for CGTCCGGAAACGGCCACG ((((((....)))..))) here?
Its Tm is 33.1 °C.

What about the folding enthalpy [2] of the same sequence?
Its folding enthalpy is -13 kcal/mol.

Which Tm [1] does the source give for GCACAGCGAAAGCACTGC (((..((....))..))) here?
The Tm was 35.8 °C.

What about the folding enthalpy [2] of the same sequence?
Its folding enthalpy is -11.7 kcal/mol.

With GCCACCGAAAGGTATGGC ((((((....)))..))) as the sequence, how does the Tm [1] read?
The Tm was 52.8 °C.

What about the folding enthalpy [2] of the same sequence?
The folding enthalpy was -36.9 kcal/mol.

For GGACCGGGAAACCGATCC (((.(((....))).))), which Tm [1] is on record?
The Tm was 48 °C.

What about the folding enthalpy [2] of the same sequence?
The folding enthalpy was -35.7 kcal/mol.

What does the source list for TAAGCGAAAGCTTA (((((....)))))?
Tm [1]: 54.5 °C; folding enthalpy [2]: -15 kcal/mol

Which Tm [1] does the source give for GGGCTACGAAAGTAACCC (((.(((....))).))) here?
The Tm was 52 °C.

What about the folding enthalpy [2] of the same sequence?
The folding enthalpy was -36.6 kcal/mol.

Which Tm [1] does the source give for GGCTAAGAAATTAGCC ((((((....)))))) here?
Its Tm is 53.8 °C.

What about the folding enthalpy [2] of the same sequence?
The folding enthalpy was -27 kcal/mol.

For GCCTACCGAAAGGTGGGC (((.(((....))).))), which Tm [1] is on record?
The Tm was 69.1 °C.

And the folding enthalpy [2]?
The folding enthalpy was -38.6 kcal/mol.

With GATGCCGAAAGGCCTATC ((((((....)))..))) as the sequence, how does the Tm [1] read?
The Tm was 24 °C.

And the folding enthalpy [2]?
Its folding enthalpy is -6.67 kcal/mol.

What does the source list for GGTATAGCGAAAGCTACC (((..(((....))))))?
Tm [1]: 39.6 °C; folding enthalpy [2]: -15.4 kcal/mol

What does the source list for GCACTCGAAAGAGGCTGC ((((((....)))..)))?
Tm [1]: 53 °C; folding enthalpy [2]: -19.6 kcal/mol

With GACCAGGCGAAAGCCGTC (((..(((....)))))) as the sequence, how does the Tm [1] read?
Its Tm is 36.2 °C.

What about the folding enthalpy [2] of the same sequence?
Its folding enthalpy is -7.64 kcal/mol.

With GAGCGCACGAAAGTGCTC (((..(((....)))))) as the sequence, how does the Tm [1] read?
The Tm was 38.1 °C.

What about the folding enthalpy [2] of the same sequence?
Its folding enthalpy is -8.27 kcal/mol.

With GCGGAGGGCCGC ((((....)))) as the sequence, how does the Tm [1] read?
The Tm was 53.9 °C.

What about the folding enthalpy [2] of the same sequence?
The folding enthalpy was -15.4 kcal/mol.

For GCAACGCGAAAGCATAGC ((.(.((....)).).)), which Tm [1] is on record?
The Tm was 37.5 °C.

What about the folding enthalpy [2] of the same sequence?
Its folding enthalpy is -9.72 kcal/mol.

Which Tm [1] does the source give for GCGAGTCGAAAGACCCGC (((.(((....))).))) here?
Its Tm is 57.3 °C.

What about the folding enthalpy [2] of the same sequence?
Its folding enthalpy is -48.2 kcal/mol.

For GCAAGCGGAAACGCTCAC (..((((....))))..), which Tm [1] is on record?
The Tm was 30.5 °C.

And the folding enthalpy [2]?
Its folding enthalpy is -9.17 kcal/mol.

For GATCAATCATTGATC ((((((...)))))), which Tm [1] is on record?
The Tm was 42 °C.

And the folding enthalpy [2]?
Its folding enthalpy is -27.1 kcal/mol.

Which results are given for AGGATGAAAATCCT (((((....)))))?
Tm [1]: 41.6 °C; folding enthalpy [2]: -22.2 kcal/mol

Which results are given for GCATGCGGAAACGCACGC ((.((((....)))).))?
Tm [1]: 52.1 °C; folding enthalpy [2]: -25.7 kcal/mol

With GCGGTGCGAAAGCAAGGC ((..(((....)))..)) as the sequence, how does the Tm [1] read?
The Tm was 51.2 °C.

And the folding enthalpy [2]?
The folding enthalpy was -19.1 kcal/mol.

For GTTTTCGGAAACGAAAGC (.(((((....))))).), which Tm [1] is on record?
Its Tm is 44.4 °C.

What about the folding enthalpy [2] of the same sequence?
The folding enthalpy was -25.9 kcal/mol.

Which Tm [1] does the source give for GCATTCGAAAGAAAGTGC ((((((....)))..))) here?
Its Tm is 30.4 °C.

And the folding enthalpy [2]?
Its folding enthalpy is -12.4 kcal/mol.

For GTGTAGCCGAAAGGCCAC (((..(((....)))))), which Tm [1] is on record?
Its Tm is 47 °C.

What about the folding enthalpy [2] of the same sequence?
The folding enthalpy was -17.3 kcal/mol.

What does the source list for GTCGTGAAAACGAC (((((....)))))?
Tm [1]: 60.8 °C; folding enthalpy [2]: -30.5 kcal/mol

Which Tm [1] does the source give for GGCACCCCGAAAGGGGCC (((..(((....)))))) here?
Its Tm is 53.1 °C.

And the folding enthalpy [2]?
The folding enthalpy was -12.9 kcal/mol.

For GCAATGCGAAAGCAGCGC ((..(((....)))..)), which Tm [1] is on record?
The Tm was 55.9 °C.

What about the folding enthalpy [2] of the same sequence?
The folding enthalpy was -18.8 kcal/mol.

For GGTACTCGAAAGAGACC (((.(((....)))))), which Tm [1] is on record?
Its Tm is 43.1 °C.

And the folding enthalpy [2]?
Its folding enthalpy is -23.6 kcal/mol.

For GGCTGGGGAAACCCGGCC (((.(((....))).))), which Tm [1] is on record?
The Tm was 66.6 °C.

And the folding enthalpy [2]?
The folding enthalpy was -39.7 kcal/mol.

What does the source list for GCATAGGGAAACTTATGC (((((.(....).)))))?
Tm [1]: 41.6 °C; folding enthalpy [2]: -29.2 kcal/mol

For GCAGTCGAAAGACACTGC ((((((....)))..))), which Tm [1] is on record?
The Tm was 43.5 °C.

What about the folding enthalpy [2] of the same sequence?
Its folding enthalpy is -18 kcal/mol.

Which Tm [1] does the source give for GAGGAGGGAAACCTCTTC ((.((((....)))).)) here?
The Tm was 47.8 °C.

What about the folding enthalpy [2] of the same sequence?
Its folding enthalpy is -27.7 kcal/mol.

What does the source list for GATCGCCGAAAGGCATC (((.(((....))))))?
Tm [1]: 37.6 °C; folding enthalpy [2]: -9.53 kcal/mol

Which Tm [1] does the source give for GATCGCGTGGGCGATC ((((((....)))))) here?
Its Tm is 68.2 °C.

And the folding enthalpy [2]?
Its folding enthalpy is -30.8 kcal/mol.

Which Tm [1] does the source give for GTTGTAGGAAACTGCAAC ((((.((....)).)))) here?
Its Tm is 46.9 °C.

And the folding enthalpy [2]?
The folding enthalpy was -17.8 kcal/mol.

Which results are given for GCATAGCGAAAGCCTTGC (((..((....))..)))?
Tm [1]: 36.9 °C; folding enthalpy [2]: -13.9 kcal/mol

With GATCCTTAATAGGATC ((((((....)))))) as the sequence, how does the Tm [1] read?
Its Tm is 50.1 °C.

What about the folding enthalpy [2] of the same sequence?
Its folding enthalpy is -39.1 kcal/mol.

Which results are given for GTACCCCGAAAGGGCTAC (((.(((....))).)))?
Tm [1]: 35.7 °C; folding enthalpy [2]: -14 kcal/mol

With GCGATAGTCGC ((((...)))) as the sequence, how does the Tm [1] read?
The Tm was 52.5 °C.

And the folding enthalpy [2]?
The folding enthalpy was -14 kcal/mol.

Which results are given for GATCTGGCACAGATC ((((((...))))))?
Tm [1]: 58.4 °C; folding enthalpy [2]: -38.8 kcal/mol

For GTTTTCCCGAAAGGGAAC (((..(((....)))))), which Tm [1] is on record?
The Tm was 36.5 °C.

And the folding enthalpy [2]?
The folding enthalpy was -10.7 kcal/mol.

Reference: the array DNA melting data of Ke et al. (doi:10.1101/2024.01.08.574731)
